High-throughput results deposited in PubChem BioAssay by The Scripps Research Institute Molecular Screening Center.
Rows were chosen to be rich in hits. Some 2.9% of all compounds tested hit in one or more screens of this group.
5HT1E ag: 5-HT1E receptor agonists, primary screen, cell-based, HTS. CHO 5-HT1E Ga15 NFAT-bla reporter, FRET; 0% DMSO wells, 100% control agonist wells. activation, % at 6 µM. 65,000 compounds, 0.69% hits. AID 574, 2007;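 active = activation above a set limit, the screen-wide mean activation plus 3 SD, cut at about 8.5% in these data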
HTR1E antagonist: 5-HT1E receptor antagonists, primary screen, cell-based, HTS; 5-hydroxytryptamine receptor 1E (Homo sapiens), P28566; inhibition, % at 6 µM; 65,000 compounds, 0.99% hits; CHO 5-HT1E Ga15 NFAT-bla reporter, FRET, antagonist;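 active = inhibition above a set limit, the mean inhibition across every tested compound plus 3 SD, cut at about 29% in these data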;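 note: signal is the 460 over 535 nm emission ratio of beta-lactamase substrate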
S1P1 ag-PAM: S1P1 agonists and agonism potentiators, primary screen, cell-based, primary and confirmation screens, CRE-bla reporter; AID 449, 2006; 56,000 compounds, 0.57% hits; activation, % at 9.5 µM; Sphingosine 1-phosphate receptor 1 (Homo sapiens), P21453; S1P1 CRE-bla cells, forskolin, beta-lactamase FRET, potentiator mode; S1P1 agonist co-added at EC20, 2 nM; 100% = saturating reference agonist, 0% = basal;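 active = activation above a cutoff set at the mean activation of all tested compounds plus 3 SD, cut at about 54% in these data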;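 note: forskolin at 4 µM as EC80 and the EC20 agonist is SEW2871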
Target sequence (P21453 whole entry, looked up): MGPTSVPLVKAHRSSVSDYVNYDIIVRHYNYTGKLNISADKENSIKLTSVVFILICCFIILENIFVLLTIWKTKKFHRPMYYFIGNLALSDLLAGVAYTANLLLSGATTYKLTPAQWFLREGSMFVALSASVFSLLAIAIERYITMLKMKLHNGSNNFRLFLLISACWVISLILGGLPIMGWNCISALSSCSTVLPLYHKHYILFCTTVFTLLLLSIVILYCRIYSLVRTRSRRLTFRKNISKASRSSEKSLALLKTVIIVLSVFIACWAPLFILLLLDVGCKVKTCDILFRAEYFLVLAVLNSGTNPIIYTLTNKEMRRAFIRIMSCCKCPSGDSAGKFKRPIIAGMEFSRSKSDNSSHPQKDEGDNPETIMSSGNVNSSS
5HT1a ag: human 5-HT1a receptor agonists, primary screen, cell-based, CHO, Ga15 NFAT-bla reporter; 5-hydroxytryptamine receptor 1A (Homo sapiens), P08908; CHO 5-HT1a Ga15 NFAT-bla reporter, FRET ratio; 0% basal, 100% maximal reference agonist; activation, % at 10 µM; 65,000 compounds, 0.56% hits; AID 567, 2006;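 active = activation above the screen-wide mean activation plus 3 SD, cut at about 19% in these data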
S1P3 agonist: human S1P3 receptor agonists, primary screen, cell-based, primary and confirmation, NFAT-BLA reporter; Sphingosine 1-phosphate receptor 3 (Homo sapiens), Q99500; S1P3 NFAT-BLA reporter cells, agonism, FRET ratio; relative to 1 µM S1P, basal subtracted; activation, % at 4.5 µM; 60,000 compounds, 0.1% hits; AID 373, 2006;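 active = activation above the screen-wide mean plus 3 SD, cut at about 4.5% in these data, passing the limit was not always enough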
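Assay system: CHO cells stably expressing human S1P3, Gα16 and NFAT-β-lactamase reporter. Timing: overnight plating, 4 h compound 37 °C, 2 h substrate RT. Signal: β-lactamase FRET emission ratio 460/535 nm. Measure: percent activation versus median 1 µM S1P response, basal-subtracted, per plate. Repeats: primary screen single test, confirmation screen in triplicate.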
5-HT1A blocker: human 5-HT1a receptor antagonists, primary screen, cell-based, CHO, Ga15 NFAT-bla reporter; CHO 5-HT1a Ga15 NFAT-bla reporter, antagonist mode; inhibition, % at 10 µM; 62,000 compounds, 0.68% hits; AID 612, 2007;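 active = inhibition above the mean of all tested compounds plus 3 SD, cut at about 43% in these data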;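 note: receptor stimulated by 5-CT agonist at 100 nM near EC80; beta-lactamase reporter measured by ratiometric fluorescence of a cleavable substrate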
Hits are given with their value; - = inactive; . = no result shown.

SMILES	5HT1E ag	HTR1E antagonist	S1P1 ag-PAM	5HT1a ag	S1P3 agonist	5-HT1A blocker
CCn1c(SCC(=O)Nc2ccc(OCc3ccccc3)cc2)nnc1-c1ccco1	-	-	-	-	-	-
COc1ccc(OC)c(C(=O)c2ccc(C(=O)N3CCCCC3)cc2)c1	-	-	-	24.6	-	-
Cc1ccc(OCCn2c(NC(=O)c3ccco3)nc3ccccc32)cc1	-	-	-	-	-	-
CCOC(=O)c1c(C)oc2c1c(C=NCC1CCCO1)c(O)c1ccccc12 (stereo not drawn)	-	31.1	-	-	-	63.9
CCC1CCCCN1C(=O)CSc1nnc(CNC(=O)c2cc(OC)c(OC)c(OC)c2)o1 (stereo not drawn)	-	-	.	-	.	-
CC(C)c1nc2oc3c(NCc4cccnc4)ncnc3c2c2c1CCC2	-	30	-	-	-	-
O=C(Nc1ccccc1N1CCCC1)c1ccc(Br)o1	-	-	-	-	-	-
COc1cc2c(cc1OC)C(COc1ccc(F)cc1)N(C(=O)c1ccco1)CC2 (stereo not drawn)	-	-	.	-	.	-
CCOc1ccc(C2=Nn3c(nnc3-c3cccnc3)SC2)cc1	-	-	-	-	-	.
O=c1nc2n(c3c4c(sc13)CCC4)CCC2	-	-	-	-	-	-
Cc1ccc(NS(=O)(=O)c2ccc(NC(=O)c3ccc(Br)o3)cc2)c(C)c1	-	-	-	-	-	-
O=c1c2c3n(c(=O)nc2[nH]n1-c1ccccc1)CCCCC3	-	-	-	-	-	-
O=c1cc(CSc2ccc(S(=O)(=O)N3CCCCC3)cn2)nc2sccn12	-	-	-	-	-	-
CN(C)Cc1cc(CCNC(=O)c2ccc(Cl)cc2)ccc1O	14	-	-	-	-	-
Cc1nc2sc(C(c3ccccc3)N3CCN(c4ccccc4F)CC3)c(O)n2n1 (stereo not drawn)	-	-	-	-	-	-
COc1ccc(N2CCn3c2nc2c3c(=O)n(CCCc3ccccc3)c(=O)n2C)cc1	-	-	-	-	-	-
Cn1c(=O)c2c(-c3ccccc3)n(-c3ccccc3O)cc2n(C)c1=O	-	-	-	-	-	-
CCCn1c(SCC(=O)N2CCN(S(=O)(=O)c3ccc(Cl)cc3)CC2)n[nH]c1=O	9.0	-	-	-	-	-
CCc1ccc(CCC(=O)Nc2sc3c(c2C#N)CCCC3)o1	-	52.7	.	-	-	60.7
O=C1CCCN1c1cc(Cl)ccc1Cl	-	-	-	-	-	-
O=C(COc1ccc(Cl)cc1Cl)NC(=O)N1CCOCC1	-	-	-	-	-	-
CN(C)c1ccc(C2C=C(c3ccc(Cl)cc3OC(F)F)Nc3ncnn32)cc1 (stereo not drawn)	-	-	-	27.7	-	-
O=C(OCc1nnc(-c2ccccc2)o1)c1ccc(S(=O)(=O)NCc2ccco2)cc1	-	-	-	-	-	-
Cc1ccccc1-n1c(SCc2ccccn2)nc2n[nH]c(C)c2c1=N	-	56.8	-	-	-	-
Cc1cc(N2CCN(c3nc4ccccc4s3)CC2)n2ncnc2n1	-	-	58	-	-	-
SMILES	5HT1E ag	HTR1E antagonist	S1P1 ag-PAM	5HT1a ag	S1P3 agonist	5-HT1A blocker
COc1ccccc1C(=O)NCCc1nc2ccccc2[nH]1	-	-	-	-	-	-
CCOC(=O)c1[nH]c(C)c(C(=O)c2cc(F)ccc2F)c1C	-	56	-	-	-	50
Cc1cc(NC(=O)Cc2cccs2)nn1CC(=O)NCc1ccco1	16.1	-	-	-	-	-
COc1cccc(N2CCN(C3CC(=O)N(c4ccc(Cl)c(Cl)c4)C3=O)CC2)c1 (stereo not drawn)	-	-	-	-	-	-
O=C(CCN1CCN(c2ccccc2F)CC1)c1ccc(Br)cc1	34	-	-	-	-	-
CN=C(NC#N)SCC(=O)c1ccc(Cl)cc1Cl	-	-	81.7	-	-	-
COc1ccccc1NC(=O)CSc1ncnc2c1oc1ccccc12	-	36	-	-	-	-
COc1ccc(C2=NOC(C(=O)NCc3ccc(F)cc3)C2)cc1 (stereo not drawn)	-	56	-	-	-	-
On1onc2c3cc(-c4ccccc4)nc3ccc21	-	33.0	.	-	-	49.6
Cc1cccc(OCCn2c(NC(=O)c3ccco3)nc3ccccc32)c1	-	-	-	-	-	54.7
Cc1ccc(C)n1NC(=O)c1ccc(Cl)cc1Cl	-	-	-	-	-	-
O=C(O)C1CCCN1S(=O)(=O)c1ccc(Cl)c(Cl)c1 (stereo not drawn)	44.2	-	.	-	-	-
CCN(CC)C(=O)Sc1cccc2cccnc12	-	-	-	-	-	-
CCOC(=O)N1CCC(NC(=O)c2ccc3c(=O)n4c(nc3c2)CCCC4)CC1	-	-	-	-	-	-
CC1CCCC(NC(=O)c2ccc3c(=O)n(CC4CCCO4)c(=O)[nH]c3c2)C1C (stereo not drawn)	-	-	-	53.7	-	-
NC/C(=N\O)c1ccc(Cl)cc1Cl	13	-	-	-	-	-
CCNc1nc(NCC)n2c(SCc3nc4ccccc4c(=O)[nH]3)nnc2n1	-	52.8	-	-	-	-
O=C(COCc1nc2ccccc2c(=O)[nH]1)NC1CCCC1	-	-	-	-	-	-
Cc1ccc(S(=O)(=O)Nc2nonc2C)cc1	-	-	-	-	-	-
Cc1sc(NC(=O)c2ccco2)c(C(c2cccnc2)N2CCN(c3ccc(F)cc3)CC2)c1C (stereo not drawn)	-	-	-	-	-	-
CCC(C(=O)Nc1cnccn1)c1ccccc1 (stereo not drawn)	17.8	-	-	-	-	-
N#Cc1cc2c(=O)n3ccccc3nc2n(CCCN2CCOCC2)c1=O	-	-	-	-	-	-
CCOC(=O)C1CCN(c2ncnc3c2cnn3-c2ccc(Cl)cc2)CC1	-	-	-	-	-	.
Cc1nc(S(=O)(=O)N2CCOCC2)c(C#N)c(C)c1Cl	-	-	-	-	-	-
Cc1ccc(C(=O)NCCCN2CCOCC2)cc1N1CCCC1=O	-	-	-	-	-	-
Cc1nc(NCc2ccco2)c(C#N)c2c1COC(C)(C)C2	-	-	-	-	-	-
CC1=C/C(=C/N(C)c2ccccc2)C(=O)S1	-	-	-	-	-	44
